Reference: ChEMBL document CHEMBL1132999, “Synthesis and oral antitumor activity of tetrakis(carboxylato)platinum(IV) complexes” (J Med Chem, 2000)

Tests used:
[1] = Partition coefficient (logP); assay type: physicochemical; details: octanol/water
[2] = test system: Mus musculus; experiment: antitumor activity (survival) by the oral administration of 100 mg/kg scheduled treatment (Q1D x 5) in BDF1 mice inoculated with L1210 leukemia; assay type: functional, organism-based; parameters: dose 100 mg/kg; details: at 100 mg/kg
Summary of the method: (§1)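 BDF1 mice inoculated with L1210 leukaemia and fasted before dosing. Complexes suspended in 0.2 mL 0.5% Tween 80 and given by stomach catheter on days 1-5 (Q1D × 5). Activity expressed as T/C (%), the ratio of mean survival time (days) of treated versus control mice.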

[3] = test system: L1210; experiment: in vitro antitumor activity (cytotoxicity) against the murine leukemia L1210 cell; assay type: functional, cell-based; details: Mus musculus
[4] = test system: Mus musculus; experiment: antitumor activity (survival) by the oral administration of 150 mg/kg scheduled treatment (Q1D x 5) in BDF1 mice inoculated with L1210 leukemia; toxic; assay type: functional, organism-based; parameters: dose 150 mg/kg; summary of the method: as §1
[5] = test system: Mus musculus; experiment: antitumor activity (survival) by the oral administration of 150 mg/kg scheduled treatment (Q1D x 5) in BDF1 mice inoculated with L1210 leukemia; assay type: functional, organism-based; parameters: dose 150 mg/kg; details: at 150 mg/kg; summary of the method: as §1

Substance | logP [1] | ED50 [3] | T/C [5] | also measured
[Pt(O2CC3H7)4(dach)]dach : trans-(+/-)-1,2-diaminocyclohexane [listing 1 of 2 here] | 1.54 | – | – | –
[Pt(O2CC3H7)4(dach)]dach : trans-(+/-)-1,2-diaminocyclohexane [listing 2 of 2 here] | – | 6.2 µM | – | T/C [2]: 108%; T/C [4]: Toxic
[Pt(O2CC4H9)4(dach)]dach : trans-(+/-)-1,2-diaminocyclohexane [listing 1 of 2 here] | 2.54 | – | – | –
[Pt(O2CC4H9)4(dach)]dach : trans-(+/-)-1,2-diaminocyclohexane [listing 2 of 2 here] | – | > 50 µM | 107% | –
[Pt(O2CC5H11)4(dach)]dach : trans-(+/-)-1,2-diaminocyclohexane [listing 1 of 2 here] | 3.03 | – | – | –
[Pt(O2CC5H11)4(dach)]dach : trans-(+/-)-1,2-diaminocyclohexane [listing 2 of 2 here] | – | > 50 µM | 98.9% | –
[Pt(O2CCH3)4(dach)]dach [listing 1 of 2 here] | -1.59 | – | – | –
[Pt(O2CCH3)4(dach)]dach [listing 2 of 2 here] | – | 25.8 µM | 100% | –
[Pt(OH)4(dach)]dach | – | 32.6 µM | 112% | –
